Published values collected from several papers.
Target: High affinity nerve growth factor receptor (NTRK1, Homo sapiens, UniProt P04629)

Structure (SMILES)	observed	action	method	tested at	endpoint	result
Cc1ccc(C(=O)Nc2ccc(CN3CCN(C)CC3)c(C(F)(F)F)c2)cc1C#Cc1cnc2cccnn12	cell-free assay	–	–	23.5 nM	remaining signal	26%
Cc1ccc(C(=O)NCc2ccsc2)cc1C#Cc1cn(C(C)C)c2ncnc(N)c12	enzyme activity	inhibitor	–	1 µM	activity vs control	74%
Nc1cnc(N2CCc3cc(S(=O)(=O)Nc4c(F)cc(Cl)cc4F)cc(N4CCCC4=O)c32)nc1	cell-free assay	–	competition with immobilised ligand	1 µM	remaining binding	100%
O=C(Nc1ccc(F)cc1)Nc1cccc(C(=O)Nc2ccc3[nH]ncc3c2)c1	enzyme activity	inhibitor	FRET	1 µM	inhibition	63.2%
CNC(=O)Nc1ccc2c(c1)CC[C@@]21OC(=O)N(CC(=O)N(Cc2ccc(F)cc2)[C@@H](C)C(F)(F)F)C1=O	cell-free assay	–	competition with immobilised ligand	1 µM	remaining binding	81%
O=C1NC(=O)c2cc(Nc3ccc(F)cc3)c(Nc3ccc(F)cc3)cc21	cell-free assay	–	–	0.5 µM	remaining signal	93.6%
FC(F)c1nc2ccccc2n1-c1nc(N2CCOCC2)nc(N2CCOCC2)n1	enzyme activity	inhibitor	–	10 µM	remaining activity	83%
Cc1[nH]c(/C=C2\C(=O)Nc3ccc(F)cc32)c(C)c1C(=O)N[C@H]1CCN(C(=O)N(C)C)C1	enzyme activity	inhibitor	–	1 µM	remaining activity	5%
CC(C)(C)c1nc2c(s1)c1nc(N)ncc1c1ccc(NS(=O)(=O)c3c(F)cccc3F)c(F)c12	enzyme activity	inhibitor	radiometric	1 µM	remaining activity	54%
O=C(Nc1ccc2[nH]ncc2c1)c1cccc(NC(=S)Nc2cc(C(F)(F)F)cc(C(F)(F)F)c2)c1	enzyme activity	inhibitor	FRET	1 µM	inhibition	51.3%
CCOCCn1cc(C(=O)Nc2ccc(-n3nc(-c4cccnc4)cc3C(F)(F)F)cn2)ccc1=O	cell-free assay	–	competition with immobilised ligand	1 µM	remaining binding	100%
O=C(Nc1ccc(Br)cc1)Nc1cccc(C(=O)Nc2ccc3[nH]ncc3c2)c1	enzyme activity	inhibitor	FRET	1 µM	inhibition	50.5%
FC(F)(F)Oc1cccc(-c2cnc3ccc(-c4ccncc4)nn23)c1	enzyme activity	inhibitor	radiometric	5 µM	activity vs control	15%
CCC(=N\O)/C(C)=C/c1ccc(F)cc1	cell-free assay	–	competition with immobilised ligand	1 µM	remaining binding	83%
Cc1cc(NC(=O)c2cccc3cc(-c4cccc5[nH]nc(N)c45)ccc23)ccc1F	enzyme activity	inhibitor	–	0.1 µM	activity vs control	121%
COc1cc(-c2cn(C3CCc4ccccc4N(CC(F)(F)F)C3=O)nn2)ccc1-n1ccc(C)n1 (centres unmarked)	cell-free assay	–	competition with immobilised ligand	1 µM	remaining binding	63%
Cc1cnc(NC2CCOCC2)nc1-n1cnc(C(=O)NC(CN)c2cc(F)cc(Cl)c2)c1 (centres unmarked)	enzyme activity	inhibitor	radiometric	1 µM	remaining activity	100%
CN([C@@H]1CCc2c(CC(=O)O)c3cc(S(C)(=O)=O)ccc3n2C1)S(=O)(=O)c1ccc(F)cc1	cell-free assay	–	competition with immobilised ligand	1 µM	remaining binding	100%
Cc1ccc(NC(=O)c2ccc(CN3CCN(C)CC3)cc2)cc1Nc1nc(-c2cccnc2)cs1	cell-free assay	–	–	0.5 µM	remaining signal	97.1%
CCN(CC)CCNC(=O)c1c(C)[nH]c(/C=C2\C(=O)Nc3ccc(F)cc32)c1C	enzyme activity	inhibitor	–	1 µM	remaining activity	2%
Nc1ncnc2occ(-c3ccc(NC(=O)Nc4cc(C(F)(F)F)ccc4F)cc3)c12	cell-free assay	–	–	20 µM	remaining signal	0%
CS(=O)(=O)N1CCCC(NC(=O)[C@H](CCC2CCCCC2)NC(=O)c2ccc(CNc3ncnc4c3nnn4-c3ccccc3)cc2)C1 (some centres unmarked)	cell-free assay	–	competition with immobilised ligand	0.1 µM	remaining binding	100%
COc1cc(/C=C/C(=O)CC(=O)/C=C/c2ccc(O)c(OC)c2)ccc1O	enzyme activity	inhibitor	–	1 µM	activity vs control	93%
O=C(Nc1cccc(F)c1)Nc1cccc(C(=O)Nc2ccc3[nH]ncc3c2)c1	enzyme activity	inhibitor	FRET	1 µM	inhibition	51.3%
Cc1c(NC(=O)c2cc(C(N)=O)nc3cc(F)ccc23)c(C(F)(F)F)nn1Cc1ccc(C#N)cc1	cell-free assay	–	competition with immobilised ligand	1 µM	remaining binding	83%
O=C(Cc1ccc(C(F)(F)F)cc1)Nc1cccc(C(=O)Nc2ccc3[nH]ncc3c2)c1	enzyme activity	inhibitor	FRET	1 µM	inhibition	46%
Cc1sc(C(=O)NC2COC2)cc1-n1cc(NC(=O)Nc2c(F)cccc2Cl)cn1	enzyme activity	inhibitor	–	10 µM	remaining activity	81%
O=C(Nc1cnn2ccc(N3CCC[C@@H]3c3cc(F)ccc3F)nc12)N1CC[C@H](O)C1	enzyme activity	inhibitor	FRET	1 µM	inhibition	100%
Cc1ccc(NC(=O)c2ccc(C)c(C(F)(F)F)c2)cc1C#Cc1nn(C2CCC(O)CC2)c2ncnc(N)c12 (centres unmarked)	cell-free assay	–	–	10 µM	remaining signal	72%
